Assay results published in ChEMBL document CHEMBL1152334, “Quassinoid inhibition of AP-1 function does not correlate with cytotoxicity or protein synthesis inhibition” (J Nat Prod, 2009).
The source made the active and inactive calls. The rule behind the calls is not given here.

Experiments:
[1] = target: T1, Inhibitor of nuclear factor kappa-B kinase subunit alpha (Homo sapiens) (UniProt O15111); assay: Inhibition of TPA-induced IkappaBalpha phosphorylation in HEK293 whole cell extract at 31.6 uM treated 1 hr before TPA stimulation measured after 18 hrs by immunoblot analysis; type: cell-based
T1 sequence (whole entry): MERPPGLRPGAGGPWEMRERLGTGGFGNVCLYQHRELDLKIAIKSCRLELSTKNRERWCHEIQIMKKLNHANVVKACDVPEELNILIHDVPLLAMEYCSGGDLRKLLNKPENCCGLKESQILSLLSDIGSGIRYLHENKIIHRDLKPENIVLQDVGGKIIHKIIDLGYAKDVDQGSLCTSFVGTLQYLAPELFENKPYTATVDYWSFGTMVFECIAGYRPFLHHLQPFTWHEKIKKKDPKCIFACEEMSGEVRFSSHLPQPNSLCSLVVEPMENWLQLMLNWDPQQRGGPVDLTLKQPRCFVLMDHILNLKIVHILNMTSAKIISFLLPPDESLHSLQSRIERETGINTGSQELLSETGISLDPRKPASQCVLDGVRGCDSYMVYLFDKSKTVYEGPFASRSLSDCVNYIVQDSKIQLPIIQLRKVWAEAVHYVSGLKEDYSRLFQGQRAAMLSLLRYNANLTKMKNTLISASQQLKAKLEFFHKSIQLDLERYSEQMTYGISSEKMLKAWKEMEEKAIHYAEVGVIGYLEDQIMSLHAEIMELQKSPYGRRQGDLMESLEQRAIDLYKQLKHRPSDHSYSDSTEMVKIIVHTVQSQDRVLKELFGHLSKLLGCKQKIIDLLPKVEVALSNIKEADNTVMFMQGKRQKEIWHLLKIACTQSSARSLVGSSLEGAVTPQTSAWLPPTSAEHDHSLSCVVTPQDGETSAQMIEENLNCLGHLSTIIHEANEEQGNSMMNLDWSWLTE
Outline: (§1)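 HEK293 cells were exposed to compound or DMSO for 1 h, then induced with TPA 10 ng/mL for 18 h. Cells were lysed in RIPA buffer (10 mM Tris-HCl pH 7.5, 1 mM EDTA, 0.1% SDS, 0.1% deoxycholate, protease inhibitor). Whole-cell extracts were immunoblotted for phospho-IκB-α and phospho-Stat3 (Tyr705), with tubulin as loading control.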

HEK293 = assay: Inhibition of TPA-induced NF-kappaB transfected in HEK293 cells treated 1 hr before TPA stimulation measured after 18 hrs by luciferase reporter gene assay; type: cell-based
Outline: (§2)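 HEK293 cells were grown in DMEM with 10% FBS at 37 °C and 5% CO2. They were transiently transfected with a luciferase reporter (0.1 µg/well); reporters were AP-1 (four TRE consensus copies from GCN4), NF-κB (five responsive-element copies) or SRE. After 24 h, medium went to DMEM with 0.2% FBS. Cells were pretreated 1 h with compound or DMSO, then given TPA 10 ng/mL for 18 h. Firefly luciferase was read from passive-lysis lysates, TPA alone = 100%, in quadruplicate.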

Nucleic Acid = assay: Inhibition of TPA-induced SRE transfected in HEK293 cells treated 1 hr before TPA stimulation measured after 18 hrs by luciferase reporter gene assay; type: cell-based; outline: as §2
[2] = target: Signal transducer and activator of transcription 3 (Homo sapiens) (UniProt P40763); assay: Inhibition of TPA-induced phosphorylation at Tyr705 of Stat3 in HEK293 whole cell extract at 35.5 uM treated 1 hr before TPA stimulation measured after 18 hrs by immunoblot analysis; outline: as §1
Sequence of Signal transducer and activator of transcription 3 (Homo sapiens) (P40763 whole entry): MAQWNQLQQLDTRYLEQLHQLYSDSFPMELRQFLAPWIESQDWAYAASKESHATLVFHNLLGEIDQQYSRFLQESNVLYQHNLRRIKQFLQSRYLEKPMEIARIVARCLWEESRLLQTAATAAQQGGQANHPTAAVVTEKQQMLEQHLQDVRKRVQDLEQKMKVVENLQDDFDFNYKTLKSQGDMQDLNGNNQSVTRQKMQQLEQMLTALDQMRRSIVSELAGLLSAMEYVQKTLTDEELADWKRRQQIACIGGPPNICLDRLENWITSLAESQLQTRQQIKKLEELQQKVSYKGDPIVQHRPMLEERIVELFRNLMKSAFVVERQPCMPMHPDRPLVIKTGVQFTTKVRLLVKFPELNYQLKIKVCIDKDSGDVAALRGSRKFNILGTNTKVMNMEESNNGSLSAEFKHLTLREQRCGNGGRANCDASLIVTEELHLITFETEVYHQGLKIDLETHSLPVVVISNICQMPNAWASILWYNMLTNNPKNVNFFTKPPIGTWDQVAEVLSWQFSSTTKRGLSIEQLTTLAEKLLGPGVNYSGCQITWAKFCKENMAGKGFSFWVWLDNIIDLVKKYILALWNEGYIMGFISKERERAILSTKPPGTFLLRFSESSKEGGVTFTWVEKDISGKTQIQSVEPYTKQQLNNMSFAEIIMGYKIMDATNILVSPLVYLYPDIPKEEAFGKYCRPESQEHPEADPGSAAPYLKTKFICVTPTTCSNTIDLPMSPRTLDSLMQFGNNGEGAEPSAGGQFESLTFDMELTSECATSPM

[3] = target: Signal transducer and activator of transcription 3 (Homo sapiens) (UniProt P40763); assay: Inhibition of TPA-induced phosphorylation at Tyr705 of Stat3 in HEK293 whole cell extract at 40.8 uM treated 1 hr before TPA stimulation measured after 18 hrs by immunoblot analysis; type: cell-based; outline: as §1
[4] = Growth inhibition of human NCI60 cells; type: functional; conditions: Homo sapiens, NCI60
[5] = target: T1, Inhibitor of nuclear factor kappa-B kinase subunit alpha (Homo sapiens); assay: Inhibition of TPA-induced IkappaBalpha phosphorylation in HEK293 whole cell extract at 15.8 uM treated 1 hr before TPA stimulation measured after 18 hrs by immunoblot analysis; type: cell-based; outline: as §1
[6] = target: Signal transducer and activator of transcription 3 (Homo sapiens) (UniProt P40763); assay: Inhibition of TPA-induced phosphorylation at Tyr705 of Stat3 in HEK293 whole cell extract at 71.3 uM treated 1 hr before TPA stimulation measured after 18 hrs by immunoblot analysis; type: cell-based; outline: as §1
[7] = target: Signal transducer and activator of transcription 3 (Homo sapiens) (UniProt P40763); assay: Inhibition of TPA-induced phosphorylation at Tyr705 of Stat3 in HEK293 whole cell extract at 31.6 uM treated 1 hr before TPA stimulation measured after 18 hrs by immunoblot analysis; type: cell-based; outline: as §1
[8] = Inhibition of protein synthesis in cell-free extract of mouse Krebs2 cells by SDS-PAGE; type: functional
[9] = Growth inhibition of human AP-1 beta-lactamase reporter screening assay cells at 1 uM; conditions: AP-1 reporter cells
HeLa = assay: Inhibition of protein synthesis in human HeLa cells assessed as [35S]methionine incorporation into protein treated for 45 mins before [35S]methionine addition by Whatman paper analysis; type: functional, cell-based
[10] = target: Signal transducer and activator of transcription 3 (Homo sapiens) (UniProt P40763); assay: Inhibition of TPA-induced phosphorylation at Tyr705 of Stat3 in HEK293 whole cell extract at 20.4 uM treated 1 hr before TPA stimulation measured after 18 hrs by immunoblot analysis; type: cell-based; outline: as §1
[11] = target: Signal transducer and activator of transcription 3 (Homo sapiens) (UniProt P40763); assay: Inhibition of TPA-induced phosphorylation at Tyr705 of Stat3 in HEK293 whole cell extract at 15.8 uM treated 1 hr before TPA stimulation measured after 18 hrs by immunoblot analysis; type: cell-based; outline: as §1
[12] = target: T1, Inhibitor of nuclear factor kappa-B kinase subunit alpha (Homo sapiens); assay: Inhibition of TPA-induced IkappaBalpha phosphorylation in HEK293 whole cell extract at 20.4 uM treated 1 hr before TPA stimulation measured after 18 hrs by immunoblot analysis; type: cell-based
Outline: (§3)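 HEK293 cells grown in DMEM with 10% FBS at 37 °C and 5% CO2. Cells were pretreated with quassinoid or DMSO for 1 h, then stimulated with TPA (10 ng/mL) for 18 h. Whole-cell extracts were made in RIPA buffer (10 mM Tris-HCl pH 7.5, 1 mM EDTA, 0.1% SDS, 0.1% deoxycholate, protease inhibitor). Immunoblots were probed for phospho-IκB-α, with tubulin as loading control.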

[13] = target: T1, Inhibitor of nuclear factor kappa-B kinase subunit alpha (Homo sapiens); assay: Inhibition of TPA-induced IkappaBalpha phosphorylation in HEK293 whole cell extract at 40.8 uM treated 1 hr before TPA stimulation measured after 18 hrs by immunoblot analysis; type: cell-based; outline: as §3
[14] = target: T1, Inhibitor of nuclear factor kappa-B kinase subunit alpha (Homo sapiens); assay: Inhibition of TPA-induced IkappaBalpha phosphorylation in HEK293 whole cell extract at 35.5 uM treated 1 hr before TPA stimulation measured after 18 hrs by immunoblot analysis; outline: as §1
[15] = target: T1, Inhibitor of nuclear factor kappa-B kinase subunit alpha (Homo sapiens); assay: Inhibition of TPA-induced IkappaBalpha phosphorylation in HEK293 whole cell extract at 71.3 uM treated 1 hr before TPA stimulation measured after 18 hrs by immunoblot analysis; type: cell-based; outline: as §1

Row | inhibition [1] | inhibition [2] | inhibition [3] | inhibition [5] | inhibition [6] | inhibition [7] | IC50 [8] | IC50 (HeLa) | inhibition [10] | inhibition [11] | inhibition [14] | inhibition [15] | SMILES | inhibition (HEK293) | inhibition (Nucleic Acid) | GI50 [4] | inhibition at 1 µM [9] | inhibition [12] | inhibition [13]
1 | Active | inactive | inactive | Active | inactive | inactive | 420 nM | 3.4 nM | inactive | inactive | – | – | CCC(C)C(=O)O[C@H]1C(=O)O[C@@H]2C[C@H]3C(C)=CC(=O)[C@@H](O)[C@]3(C)[C@H]3[C@]4(O)OC[C@]32[C@@H]1[C@@H](C)[C@H]4O (some centres not stated) [AILANTHINONE] | Dose-dependent effect | Dose-dependent effect | 31000 nM | < 25% | – | –
2 | – | inactive | inactive | – | inactive | inactive | 910 nM | 670 nM | inactive | inactive | Active | Active | CC(C)=CC(=O)O[C@@H]1[C@H]2C(C)=C[C@H](O)[C@@H](O)[C@]2(C)[C@H]2[C@]3(O)OC[C@@]24[C@@H]1OC(=O)C[C@H]4[C@@H](C)[C@H]3O | Dose-dependent effect | Dose-dependent effect | 260 nM | – | – | –

Row | SMILES | inhibition [1] | inhibition [2] | inhibition [3] | inhibition [5] | inhibition [6] | inhibition [7] | IC50 [8] | IC50 (HeLa) | inhibition [10] | inhibition [11] | inhibition [14] | inhibition [15] | inhibition (HEK293) | inhibition (Nucleic Acid) | GI50 [4] | inhibition at 1 µM [9] | inhibition [12] | inhibition [13]
3 | CC[C@](C)(O)C(=O)O[C@H]1C(=O)O[C@@H]2C[C@H]3C(C)=CC(=O)[C@@H](O)[C@]3(C)[C@H]3[C@@]4(O)OC[C@]32[C@@H]1[C@@H](C)[C@H]4O (stereo in doubt; 4) | – | inactive | inactive | – | inactive | inactive | – | – | inactive | inactive | – | – | Dose-dependent effect | Dose-dependent effect | – | – | Active | Active
